Results collected from several papers.
Lines come from different studies, so protocols differ. In brackets after ≈: the same amount, converted by molar mass.

| Compound | target or system | test | system | setting | measurement | result |
| --- | --- | --- | --- | --- | --- | --- |
| O=C(Nc1ccccc1-c1ccc(F)c(F)c1)c1nccnc1C(F)(F)F | Colletotrichum gloeosporioides | microbial growth |  |  | EC50 | > 100 µg/mL |
| Cc1ccc(Cl)cc1NC(=O)Cc1c[nH]c2ccccc12 |  | ABTS scavenging |  |  | IC50 | 1.28 µM |
| Clc1ccccc1C(c1ccccc1)(c1ccccc1)n1ccnc1 | Mucor | microbial growth, disc diffusion |  | 20000 µg/mL | inhibition zone | 22 mm |
| COc1ccccc1-c1n[nH]c2nc(N[C@H]3CC[C@H](NS(=O)(=O)CCCOCCOCCNC(=O)OC(C)(C)C)CC3)ncc12 | Leishmania donovani | parasite growth | THP-1 | intracellular, amastigote | EC50 | 5.24 µM |
| CO/N=C1\CN(c2nc3c(cc2F)c(=O)c(C(=O)O)cn3C2CC2)CC1CN (stereo not drawn) | Moraxella catarrhalis | microbial growth |  |  | MIC | 2 µg/mL (≈ 5.14 µM) |
| COc1ccc(-c2ccc(-c3ccc(C(=N)N)nc3)s2)cc1Cl | U-251 | cell growth or viability, SRB |  |  | GI50 | 1.82 µM |
| CC(C)C[C@H](NC(=O)[C@H](Cc1ccccc1)NC(=O)c1cnccn1)B(O)O | NCI-H1048 | cell growth or viability, ATP luminescence |  |  | IC50 | 0.017 µM |
| COc1ccc(-c2ccc(-c3ccc(C(=N)N)nc3)s2)cc1 | OVCAR-4 | cell growth or viability, SRB |  |  | GI50 | 1.79 µM |
| O=C(Cc1c[nH]c2ccccc12)Nc1cccc(Br)c1 |  | ABTS scavenging |  |  | IC50 | 1.14 µM |
| COc1cc(Nc2nccc(-c3cnn4nc(OC)ccc34)n2)cc(C(F)(F)F)c1 | NCI-H2286 | cell growth or viability, ATP luminescence |  |  | IC50 | 0.16 µM |
| O=C(Cc1c[nH]c2ccccc12)Nc1ccc(F)c(F)c1 |  | ABTS scavenging |  |  | IC50 | 1.08 µM |
| O=C(CN1C(=O)/C(=C/c2cccs2)SC1=S)Nc1ccccc1 | A549 | cell growth or viability, MTT |  | 10 µM | inhibition | 23.5% |
| CC1(C)S[C@@H]2[C@H](NC(=O)[C@H](N)c3ccccc3)C(=O)N2[C@H]1C(=O)O | Moraxella catarrhalis | microbial growth, broth dilution | ATCC25238 |  | MIC | < 0.25 µg/mL |
| COc1cccc(NC(=O)CN2C(=O)/C(=C/c3ccco3)SC2=S)c1 | A549 | cell growth or viability, MTT |  | 10 µM | inhibition | 13.7% |
| COc1ccc(OC)c(NC(=O)Cc2c[nH]c3ccccc23)c1 |  | ABTS scavenging |  |  | IC50 | 1.43 µM |
